# Columns and labels:
# [1] = tested on: Entamoeba histolytica; test: Antiamnesic activity against Entamoeba histolytica HM-1:IMSS after 72 hrs by trypan blue exclusion method; assay type: functional, organism-based
# Summary of the method: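 Trophozoites grown in TYIS-33 medium and tested by microdilution; amoebae counted by haemocytometer, viability confirmed by trypan blue exclusion. Compounds in DMSO (1 mg/ml stock), two-fold serial dilutions, with medium blanks and untreated controls. After incubation, wells washed in warm 0.9% NaCl, methanol-fixed, eosin-stained, dye released in 0.1 N NaOH, OD 490 nm. IC50 from linear regression of % inhibition versus log dose.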
# [2] = Safety index, ratio of IC50 for human kidney epithelial cells to IC50 for Entamoeba histolytica HM-1:IMSS
# [3] = tested on: Entamoeba histolytica; test: Antiamoebic activity against Entamoeba histolytica HM-1:IMSS after 72 hrs by microdilution method
# [4] = Cytotoxicity against human kidney epithelial cells after 44 hrs by MTT assay; assay type: ADME, cell-based; details: Epithelial cell
SMILES,IC50 [1] [nM],selectivity ratio ([2]; human kidney epithelial cells),IC50 [3] [nM],IC50 [4] [nM],IC50 ([1]; in the assay text read “Antiamoebic” for “Antiamnesic”) [nM],selectivity ratio ([2]; epithelial cell)
Cc1ccc(/C=C/C(=O)c2ccccc2)cc1,2120,,,,,
O=C(/C=C/c1ccc(Cl)c(Cl)c1)c1ccccc1,,> 24.9,2010,> 50000,,
CC(C)c1ccccc1/C=C/C(=O)c1ccccc1,3480,> 13.2,,> 46000,,
O=C(/C=C/c1ccccc1Cl)c1ccccc1,,> 19.2,2600,> 50000,,
CCc1ccccc1/C=C/C(=O)c1ccccc1,1790,> 27.9,,> 50000,,
Cc1ccc(C2CC(c3ccccc3)=NN2C(N)=S)cc1 (stereo not given),1580,> 31.7,,> 50000,,
Cc1ccc(C2CC(c3ccccc3)=NN2c2nc3nc4ccccc4nc3s2)cc1 (stereo not given),,> 46.4,,> 14000,300,
Cc1cc(C)c(C2CC(c3ccccc3)=NN2c2nc3nc4ccccc4nc3s2)c(C)c1 (stereo not given),,> 10.8,3200,> 35000,,
CCc1ccccc1C1CC(c2ccccc2)=NN1C(N)=S (stereo not given),1610,> 31.1,,> 50000,,
CC(C)c1ccccc1C1CC(c2ccccc2)=NN1C(N)=S (stereo not given),,> 217,230,> 50000,,
Clc1cccc(C2CC(c3ccccc3)=NN2c2nc3nc4ccccc4nc3s2)c1Cl (stereo not given),,> 56.2,890,> 50000,,
Clc1ccccc1C1CC(c2ccccc2)=NN1c1nc2nc3ccccc3nc2s1 (stereo not given),,> 26.3,1900,> 50000,,
c1ccc(C2=NN(c3nc4nc5ccccc5nc4s3)C(c3c[nH]c4ccccc34)C2)cc1 (stereo not given),1290,> 14,,> 18000,,
CC(C)c1ccccc1C1CC(c2ccccc2)=NN1c1nc2nc3ccccc3nc2s1 (stereo not given),,> 294,170,> 50000,,
O=C(/C=C/c1c[nH]c2ccccc12)c1ccccc1,1800,> 24.4,,> 44000,,
NC(=S)N1N=C(c2ccccc2)CC1c1c[nH]c2ccccc12 (stereo not given),1770,> 30.5,,> 54000,,
NC(=S)N1N=C(c2ccccc2)CC1c1ccccc1Cl (stereo not given),,> 22.4,2230,> 50000,,
Cc1cc(C)c(/C=C/C(=O)c2ccccc2)c(C)c1,,> 35.5,1410,> 50000,,
NC(=S)N1N=C(c2ccccc2)CC1c1ccccc1 (stereo not given),1610,> 31.1,,> 50000,,
Cc1cc(C)c(C2CC(c3ccccc3)=NN2C(N)=S)c(C)c1 (stereo not given),,> 11.4,4370,> 50000,,
c1ccc(C2=NN(c3nc4nc5ccccc5nc4s3)C(c3ccccc3)C2)cc1 (stereo not given),1490,> 33.5,,> 50000,,
CCc1ccccc1C1CC(c2ccccc2)=NN1c1nc2nc3ccccc3nc2s1 (stereo not given),1490,> 33.5,,> 50000,,
O=C(/C=C/c1ccccc1)c1ccccc1 [CHALCONE],1700,> 29.4,,> 50000,,
Cc1ncc([N+](=O)[O-])n1CCO [METRONIDAZOLE],,,1800,> 100000,,> 55.6
